In ChEMBL document CHEMBL1649179, “Pharmacokinetics of LB80331 and LB80317 following oral administration of LB80380, a new antiviral agent for chronic hepatitis B (CHB), in healthy adult subjects, CHB patients, and mice” (Antimicrob Agents Chemother, 2009):

Columns and labels:
Homo sapiens [1] = test: Half life in chronic hepatitis B virus infected patient assessed as (1-((2-amino-9H-purin-9-yl)methyl)cyclopropoxy)me at 30 mg, po qd for 4 weeks by LC-MS analysis; format: ADME, organism-based; conditions: in vivo, 672 h
In short: (§1)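 CHB patients given LB80380 orally once daily for 4 weeks. Plasma was sampled on day 1 and at steady state (weeks 2–4), predose and 0.5, 1, 2, 3, 4, 6, 8 and 24 h postdose. LB80331 was measured by validated LC-MS/MS (LLOQ 5 ng/ml). Terminal-phase apparent t1/2 came from noncompartmental analysis and was flagged if extrapolated AUC exceeded 20% of AUC0-24.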

Homo sapiens [2] = test: Oral clearance in chronic hepatitis B virus infected patient assessed as (1-((2-amino-9H-purin-9-yl)methyl)cyclopropoxy)me at 240 mg, po administered as single dose by LC-MS analysis; format: ADME, organism-based; conditions: in vivo
In short: (§2)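 Oral LB80380 was given once daily for 4 weeks to CHB patients. Plasma LB80331 was quantified by validated LC-MS/MS after protein precipitation, with stable-isotope internal standard, at baseline and steady state (weeks 2–4), 0–24 h postdose. Noncompartmental CL/F was calculated as dose (adjusted for LB80380/LB80331 molecular weights) divided by AUC (AUC0-∞ single dose; AUC0-24 steady state).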

Plasma = test: AUC (0 to 36 hrs) in CD-1 mouse plasma assessed as (1-((2-amino-9H-purin-9-yl)methyl)cyclopropoxy)me at 30 mg/kg, po administered as single dose by LC-MS analysis; format: ADME, organism-based; design: time < 36 hr, dose 30 mg/kg, route oral; conditions: in vivo
In short: (§3)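 Male CD-1 mice given a single oral dose in 100% PEG 400. Samples extracted with perchloric acid and neutralized with ammonium bicarbonate. One aliquot assayed for the free analyte; the other treated with calf intestinal phosphatase to give the total including di-/triphosphates. Analysis by LC-MS/MS.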

Liver [3] = test: AUC (0 to infinity) in CD-1 mouse liver assessed as di- and triphosphates of (1-((2-amino-9H-purin-9-yl)methyl)cyclopropoxy)me at 30 mg/kg, po administered as single dose by LC-MS analysis; format: ADME, organism-based; design: time infinity, dose 30 mg/kg, route oral; conditions: in vivo; in short: as §3
Homo sapiens [4] = test: Cmax in chronic hepatitis B virus infected patient assessed as (1-((2-amino-9H-purin-9-yl)methyl)cyclopropoxy)me at 120 mg, po qd for 4 weeks by LC-MS analysis; format: ADME, organism-based; design: dose 120 mg, route oral; conditions: in vivo, 672 h
In short: (§4)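 CHB patients, oral once daily for 4 weeks. Plasma sampled at steady state (weeks 2–4), predose and at 0.5, 1, 2, 3, 4, 6, 8 and 24 h postdose. LB80331 measured by validated LC-MS/MS (LLOQ 5 ng/ml) after protein precipitation with a stable-isotope internal standard. Cmax by noncompartmental analysis.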

Liver [5] = test: AUC (0 to 36 hrs) in CD-1 mouse liver assessed as di- and triphosphates of (1-((2-amino-9H-purin-9-yl)methyl)cyclopropoxy)me at 30 mg/kg, po administered as single dose by LC-MS analysis; format: ADME, organism-based; design: time < 36 hr, dose 30 mg/kg, route oral; conditions: in vivo; in short: as §3
Homo sapiens [6] = test: AUC (0 to infinity) in chronic hepatitis B virus infected patient assessed as (1-((2-amino-9H-purin-9-yl)methyl)cyclopropoxy)me at 120 mg, po administered as single dose by LC-MS analysis; format: ADME, organism-based, Plasma; design: dose 120 mg, time infinity, route oral; conditions: in vivo
In short: (§5)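 CHB patients (HBsAg/HBeAg positive), six per dose cohort, given a first oral dose on day 1. Plasma sampled at baseline. Analysis by validated LC-MS/MS after protein precipitation with a stable-isotope internal standard; LLOQ 5 ng/ml for LB80331. Noncompartmental analysis gives Cmax and AUC0-∞.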

Homo sapiens [7] = test: AUC (0 to infinity) in chronic hepatitis B virus infected patient assessed as (1-((2-amino-9H-purin-9-yl)methyl)cyclopropoxy)me at 240 mg, po administered as single dose by LC-MS analysis; format: ADME, organism-based, Plasma; design: dose 240 mg, route oral, time infinity; conditions: in vivo; in short: as §5
Homo sapiens [8] = test: Cmax in chronic hepatitis B virus infected patient assessed as (1-((2-amino-9H-purin-9-yl)methyl)cyclopropoxy)me at 60 mg, po qd for 4 weeks by LC-MS analysis; format: ADME, organism-based; design: dose 60 mg, route oral; conditions: in vivo, 672 h; in short: as §4
Homo sapiens [9] = test: Cmax in chronic hepatitis B virus infected patient assessed as (1-((2-amino-9H-purin-9-yl)methyl)cyclopropoxy)me at 240 mg, po administered as single dose by LC-MS analysis; format: ADME, organism-based; design: dose 240 mg, route oral; conditions: in vivo; in short: as §5
Homo sapiens [10] = test: Oral clearance in chronic hepatitis B virus infected patient assessed as (1-((2-amino-9H-purin-9-yl)methyl)cyclopropoxy)me at 60 mg, po qd for 4 weeks by LC-MS analysis; format: ADME, organism-based; conditions: in vivo, 672 h; in short: as §2
Homo sapiens [11] = test: Ratio of AUC (0 to infinity) in high fat diet fed healthy human to AUC (0 to infinity) in fasted healthy human assessed as (1-((2-amino-9H-purin-9-yl)methyl)cyclopropoxy)me at 60 mg, po administered as single dose by LC-MS analysis; conditions: in vivo
Homo sapiens [12] = test: Tmax in chronic hepatitis B virus infected patient assessed as (1-((2-amino-9H-purin-9-yl)methyl)cyclopropoxy)me at 60 mg, po administered as single dose by LC-MS analysis; format: ADME, organism-based; conditions: in vivo
In short: (§6)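 Daily oral LB80380 was given to CHB patients over 4 weeks. Blood was drawn on day 1 and at steady state (weeks 2–4), predose and 0.5–24 h postdose. Plasma LB80331 (LLOQ 5 ng/ml) and LB80317 (LLOQ 10 ng/ml) were measured by LC-MS/MS after protein-precipitation extraction. Tmax was taken by noncompartmental analysis.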

Homo sapiens [13] = test: Tmax in chronic hepatitis B virus infected patient assessed as (1-((2-amino-9H-purin-9-yl)methyl)cyclopropoxy)me at 60 mg, po qd for 4 weeks by LC-MS analysis; format: ADME, organism-based; conditions: in vivo, 672 h; in short: as §6
Homo sapiens [14] = test: Tmax in chronic hepatitis B virus infected patient assessed as (1-((2-amino-9H-purin-9-yl)methyl)cyclopropoxy)me at 120 mg, po administered as single dose by LC-MS analysis; format: ADME, organism-based; conditions: in vivo; in short: as §6
Homo sapiens [15] = test: Cmax in chronic hepatitis B virus infected patient assessed as (1-((2-amino-9H-purin-9-yl)methyl)cyclopropoxy)me at 240 mg, po qd for 4 weeks by LC-MS analysis; format: ADME, organism-based; design: dose 240 mg, route oral; conditions: in vivo, 672 h; in short: as §4
Homo sapiens [16] = test: Cmax in chronic hepatitis B virus infected patient assessed as (1-((2-amino-9H-purin-9-yl)methyl)cyclopropoxy)me at 30 mg, po qd for 4 weeks by LC-MS analysis; format: ADME, organism-based; design: dose 30 mg, route oral; conditions: in vivo, 672 h; in short: as §4
Homo sapiens [17] = test: Half life in chronic hepatitis B virus infected patient assessed as (1-((2-amino-9H-purin-9-yl)methyl)cyclopropoxy)me at 30 mg, po administered as single dose by LC-MS analysis; format: ADME, organism-based; conditions: in vivo; in short: as §1
Liver [18] = test: Half life in CD-1 mouse liver assessed as (1-((2-amino-9H-purin-9-yl)methyl)cyclopropoxy)me at 30 mg/kg, po administered as single dose by LC-MS analysis; format: ADME, organism-based; design: dose 30 mg/kg, route oral; conditions: in vivo; in short: as §3
Homo sapiens [19] = test: Cmax in fasted healthy human assessed as (1-((2-amino-9H-purin-9-yl)methyl)cyclopropoxy)me at 60 mg, po administered as single dose by LC-MS analysis; format: ADME, organism-based; design: dose 60 mg, route oral; conditions: in vivo
In short: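 Healthy subjects given a single oral dose after an overnight fast or after a high-fat breakfast. Plasma LB80331 measured by validated LC-MS/MS (LLOQ 5 ng/ml) after protein precipitation. Cmax by noncompartmental analysis.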

t1/2 (Homo sapiens [1]): 2.5 h | CL/F (Homo sapiens [2]): 363 mL/min | AUC (Plasma): 17 µM·h | AUC (Liver [3]): 64 µM·h | Cmax (Homo sapiens [4]): 0.696 µg/mL | AUC (Liver [5]): 64 µM·h | AUC (Homo sapiens [6]): 4.374 µg·h/mL | AUC (Homo sapiens [7]): 6.302 µg·h/mL | Cmax (Homo sapiens [8]): 0.362 µg/mL | Cmax (Homo sapiens [9]): 1.076 µg/mL | CL/F (Homo sapiens [10]): 273 mL/min | Ratio AUC (Homo sapiens [11]): 1.1 | Tmax (Homo sapiens [12]): 2 h | Tmax (Homo sapiens [13]): 2 h | Tmax (Homo sapiens [14]): 2 h | Cmax (Homo sapiens [15]): 1.164 µg/mL | Cmax (Homo sapiens [16]): 0.192 µg/mL | t1/2 (Homo sapiens [17]): 2.5 h | t1/2 (Liver [18]): 2.8 h | Cmax (Homo sapiens [19]): 0.286 µg/mL
SMILES: Nc1ncc2ncn(CC3(OCP(=O)(O)O)CC3)c2n1 [BESIFOVIR]
